Data set [1] can be described thus: AUC (0 to 72 hrs) in Wistar rat spleen at 10 mg/kg, po by HPLC analysis. The class given is ADME, organism-based. Further details: dose 10 mg/kg, time < 72 hr, route oral. A digest of the protocol:
(§1)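 Wistar rats (180 ± 20 g) were dosed orally at 10, 15 or 30 mg/kg. Heart, liver, spleen, lung, kidney and brain were collected at 0–72 h (n = 6 per point). Tissue was rinsed, blotted and homogenized in saline (0.25 g/1 mL), then spun at 10,000 × g. Supernatant was methanol-extracted, dried under nitrogen at 50 °C, reconstituted in methanol and run on C18 HPLC (acetonitrile 60%/water 40%, 1.0 mL/min).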

Data set [2] is described as follows: AUC (0 to 72 hrs) in Wistar rat liver at 10 mg/kg, po by HPLC analysis. Further details: time < 72 hr, dose 10 mg/kg, route oral. The data set is classed as ADME, organism-based. The method in brief: as §1
Data set [3] in a line: AUC (0 to 72 hrs) in Wistar rat brain at 30 mg/kg, po by HPLC analysis. The data set is classed as ADME, organism-based. More on the design: dose 30 mg/kg, time < 72 hr, route oral. The method in brief: as §1
A short description of data set [4]: Half life in Wistar rat brain at 30 mg/kg, po by HPLC analysis. The class given is ADME, organism-based. A digest of the protocol: (§2)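 Tissue distribution in male Wistar rats given oral 10, 15 or 30 mg/kg; heart, liver, spleen, lung, kidney and brain collected predose and 0.5–72 h post-dose (n = 6 per time). Tissue rinsed in saline, homogenised 0.25 g/1 mL saline, methanol extraction, dried under nitrogen, reconstituted in methanol. Analysis by reverse-phase C18 HPLC, acetonitrile/water 60:40, 1.0 mL/min, ambient temperature.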

The nature of data set [5]: Cmax in Wistar rat heart at 30 mg/kg, po by HPLC analysis. The data set is classed as ADME, organism-based. More on the design: dose 30 mg/kg, route oral. The method in brief: as §2
A short description of data set [6]: MRT (0 to infinity) in Wistar rat kidney at 10 mg/kg, po by HPLC analysis. The class given is ADME, organism-based. A digest of the protocol:
(§3)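 Male Wistar rats (180 ± 20 g) received a single oral dose of 10, 15 or 30 mg/kg. Tissues were collected at 0, 0.5, 1, 2, 4, 6, 8, 12, 24, 48 and 72 h (n = 6 per point). Samples of 0.25 g were rinsed, then homogenized in saline (0.25 g/1 mL) and centrifuged at 10,000 × g. Supernatant was methanol-extracted, dried under nitrogen at 50 °C and reconstituted in methanol. Analysis was by C18 HPLC (acetonitrile 60% / water 40%, 1.0 mL/min).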

A short description of data set [7]: MRT (0 to infinity) in Wistar rat plasma at 30 mg/kg, po by HPLC analysis. The class given is ADME, organism-based. The method in brief: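 Male Wistar rats (180 ± 20 g), 6 per dose group, each given a single oral dose. Blood was drawn by retro-orbital puncture into heparin at predose and at 0.5, 1, 2, 4, 6, 8, 12, 24, 48 and 72 h, then spun at 4000 × g and 4 °C. Plasma with internal standard was acetonitrile-precipitated, filtered and run on reverse-phase C18 HPLC (0.02 mol/L KH2PO4 55% / acetonitrile 45%, 1.0 mL/min). Calibration standards were 0.1–10 µg/mL, fitted by peak-height ratio with 1/conc² weighting.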

Data set [8] in a line: MRT (0 to infinity) in Wistar rat lung at 15 mg/kg, po by HPLC analysis. The class given is ADME, organism-based. A digest of the protocol:
as §3

A short description of data set [9]: AUC (0 to 72 hrs) in Wistar rat liver at 30 mg/kg, po by HPLC analysis. More on the design: time < 72 hr, dose 30 mg/kg, route oral. The data set is classed as ADME, organism-based. The method in brief:
as §1

A short description of data set [10]: Half life in Wistar rat kidney at 10 mg/kg, po by HPLC analysis. The class given is ADME, organism-based. A digest of the protocol:
as §2

Data set [11] can be described thus: AUC (0 to 72 hrs) in Wistar rat lung at 30 mg/kg, po by HPLC analysis. The data set is classed as ADME, organism-based. Further details: time < 72 hr, dose 30 mg/kg, route oral. The method in brief: as §1
Data set [12] in a line: MRT (0 to 72 hrs) in Wistar rat kidney at 15 mg/kg, po by HPLC analysis. The data set is classed as ADME, organism-based. A digest of the protocol:
as §2

Data set [13] can be described thus: MRT (0 to infinity) in Wistar rat kidney at 30 mg/kg, po by HPLC analysis. The class given is ADME, organism-based. A digest of the protocol:
as §3

Data set [14] can be described thus: Cmax in Wistar rat plasma at 30 mg/kg, po by HPLC analysis. The class given is ADME, organism-based. More on the design: dose 30 mg/kg, route oral.
Data set [15] is described as follows: AUC (0 to infinity) in Wistar rat lung at 30 mg/kg, po by HPLC analysis. The data set is classed as ADME, organism-based. Further details: dose 30 mg/kg, route oral, time infinity. A digest of the protocol: as §1
Data set [16] in a line: Toxicity in ICR mouse assessed as mortality at 2343.75 mg/kg, ig after 2 weeks. The data set is classed as organism-based. Conditions: in vivo, po.

Molecules are shown by their SMILES.

With `CCCCC1=NC2(CCCC2)C(=O)N1Cc1ccc2c(ccn2-c2ccccc2-c2nnn[nH]2)c1`, the AUC(0-t) at 72 h in data set [1] came out at 9470 ng·h/mL; in [2] it was 3070 ng·h/mL; in data set [3], 1790 ng·h/mL; in data set [9], 14500 ng·h/mL; in [11], 2360 ng·h/mL. The values for the half-life in [4] and in [10] were 2.99 h and 26.9 h, respectively. In addition, the peak concentration (Cmax) was 401 ng/mL in data set [5] and 5760 ng/mL in data set [14]. The mean residence time MRT inf came out at 25.3 h in data set [6], 16.1 h in [7], 3.64 h in [8] and 24.1 h in data set [13]. The compound further returned a mean residence time MRT last in data set [12] of 19.4 h. This compound also returned an AUC(0-inf) in data set [15] of 2410 ng·h/mL. Moreover, the mortality at 336 h in data set [16] worked out at 80%.

The values are drawn from ChEMBL document CHEMBL3872205, “Design, synthesis and evaluation of novel potent angiotensin II receptor 1 antagonists” (Eur J Med Chem, 2016).
